Each block holds one compound with its values, some of them ahead of it. Activity calls are given as the source filed them. The rule behind the calls is not given here.
Key:
BV-2 [1] = assay: Anti-neuroinflammatory activity in […] assessed as reduction in LPS-induced NO production at 10 uM preincubated for 4 hrs followed by LPS stimulation for 24 hrs by Griess assay relative to control; format: functional; conditions: for inhibition at 10 µM: Mus musculus
How it was run: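 Mouse microglial BV-2 cells in DMEM with 10% FBS. Pretreated at 10 µM for 4 h, then LPS 500 ng/mL for 24 h. Nitrite in supernatant measured with Griess reagent at 540 nm. Means ± S.E.M., n=3.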

BV-2 [2] = assay: Anti-neuroinflammatory activity in […] assessed as reduction in LPS-induced NO production preincubated for 4 hrs followed by LPS stimulation for 24 hrs by Griess assay; format: functional, cell-based; conditions: Mus musculus
How it was run: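 BV-2 cells pretreated 4 h over 0.78-100 µM (twofold series), then LPS 500 ng/mL for 24 h. Supernatant mixed 1:1 with Griess reagent, A540, against NaNO2 standard curve. IC50 by curve fitting; mean ± S.E.M. of three experiments.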

[3] = Cytotoxicity against […] assessed as reduction in cell viability after 24 hrs by MTT assay; format: cell-based, BV-2; conditions: BV2 cells
How it was run: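 BV-2 cells at 5 × 10^3/well, grown 12 h, then exposed to 1-100 µM for 24 h. MTT at 0.5 mg/mL final for 4 h at 37 ℃. Formazan dissolved in DMSO and read at 490 nm. CC50 as mean ± S.E.M. of three experiments.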

[4] = target: Nitric oxide synthase, inducible (Mus musculus) (UniProt P29477); assay: Inhibition of LPS-induced iNOS in mouse BV2 cells after 4 hrs by DAF-FMDA dye-based fluorescence assay
BV-2 [5] = assay: Anti-neuroinflammatory activity in […] assessed as reduction in LPS-induced COX-2 expression preincubated for 2 hrs followed by LPS stimulation for 24 hrs by Western blot analysis; format: functional, cell-based
How it was run: (§1)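 BV-2 cells at 5 × 10^5/well, pretreated at 1, 10 or 20 µM, then LPS 500 ng/mL. Lysed in RIPA with protease/phosphatase inhibitors. 30 µg protein blotted with primary antibodies 1:1000 and HRP secondary 1:5000, ECL detection. β-actin as loading control. Expressed as fold of control; at least three independent experiments, each in duplicate.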

BV-2 [6] = assay: Anti-neuroinflammatory activity in […] assessed as reduction in LPS-induced IL-1beta expression preincubated for 2 hrs followed by LPS stimulation for 24 hrs by Western blot analysis; format: functional, cell-based; how it was run: as §1
BV-2 [7] = assay: Anti-neuroinflammatory activity in […] assessed as reduction in LPS-induced TNF-alpha expression preincubated for 2 hrs followed by LPS stimulation for 24 hrs by Western blot analysis; format: functional, cell-based; how it was run: as §1
BV-2 [8] = assay: Anti-neuroinflammatory activity in […] assessed as reduction in LPS-induced iNOS expression preincubated for 2 hrs followed by LPS stimulation for 24 hrs by Western blot analysis; format: functional, cell-based; how it was run: as §1
Mus musculus [9] = assay: Anti-neuroinflammatory activity in MPTP-induced C57BL/6 mouse assessed as alleviation of functional behaviour impairment at 10 mg/kg, po pre-treated daily for 7 days followed by 4 times MPTP addition at 2 hrs intervals and measured after 4 to 72 hrs post MPTP injection by rota rod test; format: organism-based
How it was run: (§2)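 Male C57BL/6 mice, 7-8 weeks, 20-22 g, 8 per group. Pretrained 3 days on rota-rod, up to 25 rpm, to stay on 180 s. Dosed i.g. at 10 or 20 mg/kg daily for 7 days in 0.5% methylcellulose with 1% Tween 80, vehicle for controls. Then 4 i.p. MPTP injections (20 mg/kg) at 2-h intervals. Tested at 4, 24, 48 and 72 h; mean of three runs.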

Mus musculus [10] = assay: Anti-neuroinflammatory activity in MPTP-induced C57BL/6 mouse assessed as alleviation of functional behaviour impairment at 20 mg/kg, po pre-treated daily for 7 days followed by 4 times MPTP addition at 2 hrs intervals and measured after 4 to 72 hrs post MPTP injection by rota rod test; format: organism-based; how it was run: as §2
Mus musculus [11] = assay: (§3) Anti-neuroinflammatory activity in MPTP-induced C57BL/6 mouse assessed as increase in tyrosine hydroxylase positive cells in substantia nigra at 10 to 20 mg/kg, po pre-treated daily for 7 days followed by 4 times MPTP addition at 2 hrs intervals and measured after 4 to 72 hrs post MPTP injection by DAB staining based immunohistochemistry method; format: functional, organism-based
Mus musculus [12] = assay: as §3, with “striatum” for “substantia nigra”; format: functional, organism-based
Mus musculus [13] = assay: (§4) Anti-neuroinflammatory activity in MPTP-induced C57BL/6 mouse assessed as reduction in astroglial activation by measuring increase in glial fibrillary acidic protein expression in substantia nigra at 10 to 20 mg/kg, po pre-treated daily for 7 days followed by 4 times MPTP addition at 2 hrs intervals and measured after 4 to 72 hrs post MPTP injection by DAB staining based immunohistochemistry method; format: functional, organism-based
Mus musculus [14] = assay: as §4, with “striatum” for “substantia nigra”; format: functional, organism-based
[15] = target: Transcription factor p65 (Mus musculus) (UniProt Q04207); assay: Inhibition of LPS-induced nuclear translocation of NF-kappaB-p65 in mouse BV2 cells at 1 to 20 uM preincubated for 2 hrs followed by LPS stimulation for 2 hrs by Western blot analysis
Transcription factor p65 (Mus musculus), sequence (Q04207 whole entry, looked up): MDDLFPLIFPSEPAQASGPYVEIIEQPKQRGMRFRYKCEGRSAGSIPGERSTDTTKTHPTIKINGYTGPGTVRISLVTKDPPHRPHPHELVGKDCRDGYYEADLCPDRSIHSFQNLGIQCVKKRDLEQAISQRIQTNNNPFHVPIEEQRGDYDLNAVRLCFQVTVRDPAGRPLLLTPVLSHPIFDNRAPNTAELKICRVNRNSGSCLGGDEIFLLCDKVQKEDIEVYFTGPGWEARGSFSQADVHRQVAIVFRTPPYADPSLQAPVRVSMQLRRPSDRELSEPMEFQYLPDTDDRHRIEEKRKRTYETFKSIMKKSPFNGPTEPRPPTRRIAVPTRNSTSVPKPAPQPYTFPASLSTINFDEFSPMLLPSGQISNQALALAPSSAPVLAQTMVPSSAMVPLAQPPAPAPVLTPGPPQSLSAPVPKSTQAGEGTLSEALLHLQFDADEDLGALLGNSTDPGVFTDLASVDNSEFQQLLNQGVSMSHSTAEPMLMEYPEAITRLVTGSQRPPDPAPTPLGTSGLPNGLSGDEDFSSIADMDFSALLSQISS

Nitric oxide synthase, inducible (Mus musculus), sequence (P29477 whole entry, looked up): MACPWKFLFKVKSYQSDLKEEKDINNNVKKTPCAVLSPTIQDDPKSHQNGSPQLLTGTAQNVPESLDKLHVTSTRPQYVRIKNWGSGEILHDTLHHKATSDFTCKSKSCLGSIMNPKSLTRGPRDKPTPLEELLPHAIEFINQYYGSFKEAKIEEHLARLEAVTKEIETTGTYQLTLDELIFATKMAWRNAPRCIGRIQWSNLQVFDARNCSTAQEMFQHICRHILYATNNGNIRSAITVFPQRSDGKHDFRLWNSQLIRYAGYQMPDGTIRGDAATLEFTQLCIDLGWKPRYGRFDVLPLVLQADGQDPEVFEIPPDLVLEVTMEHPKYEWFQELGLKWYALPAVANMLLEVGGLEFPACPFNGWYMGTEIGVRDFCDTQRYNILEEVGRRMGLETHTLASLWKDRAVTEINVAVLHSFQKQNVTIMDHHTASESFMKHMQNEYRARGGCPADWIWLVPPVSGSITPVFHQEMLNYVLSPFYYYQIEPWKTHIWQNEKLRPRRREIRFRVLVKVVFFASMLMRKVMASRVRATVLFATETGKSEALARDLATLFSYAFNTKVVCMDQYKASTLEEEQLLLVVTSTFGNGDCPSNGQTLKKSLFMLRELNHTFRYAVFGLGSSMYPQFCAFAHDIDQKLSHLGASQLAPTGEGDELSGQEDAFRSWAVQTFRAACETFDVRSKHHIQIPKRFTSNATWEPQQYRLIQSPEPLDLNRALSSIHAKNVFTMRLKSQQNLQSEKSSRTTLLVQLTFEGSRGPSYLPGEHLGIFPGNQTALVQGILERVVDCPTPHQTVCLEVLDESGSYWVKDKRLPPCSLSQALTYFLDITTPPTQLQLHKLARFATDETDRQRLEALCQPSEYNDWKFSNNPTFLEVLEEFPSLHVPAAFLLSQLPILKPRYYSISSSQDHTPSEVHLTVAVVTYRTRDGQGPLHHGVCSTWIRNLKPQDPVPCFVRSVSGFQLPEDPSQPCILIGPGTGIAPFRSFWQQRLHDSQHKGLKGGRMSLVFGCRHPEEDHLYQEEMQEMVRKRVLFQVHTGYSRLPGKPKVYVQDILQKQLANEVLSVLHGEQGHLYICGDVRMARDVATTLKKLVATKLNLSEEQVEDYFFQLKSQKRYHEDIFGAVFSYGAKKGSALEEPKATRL

IC50 (BV-2 [2]): 26.4 µM | IC50 [4]: 18.9 µM
Structure (SMILES): O=C(/C=C/c1ccccc1)N[C@@H](Cc1ccccc1)C(=O)O
inhibition at 10 µM (BV-2 [1]): > 50% | CC50 at 24 h [3]: > 100 µM

Structure (SMILES): COC(=O)[C@H](Cc1ccccc1)NC(=O)/C=C/c1cccc(O)c1
inhibition (BV-2 [1]): Active

Structure (SMILES): COC(=O)[C@H](Cc1ccc(O)cc1)NC(=O)/C=C/c1cccc(O)c1
inhibition (BV-2 [1]): Active

Structure (SMILES): COc1cc(/C=C/C(=O)N[C@@H](CCC(=O)O)C(=O)O)ccc1O
inhibition (BV-2 [1]): Active

Structure (SMILES): COC(=O)CC[C@H](NC(=O)/C=C/c1ccccc1)C(=O)OC
inhibition (BV-2 [1]): Active

Structure (SMILES): COC(=O)[C@H](Cc1ccc(O)cc1)NC(=O)/C=C/c1ccc(O)cc1
inhibition (BV-2 [1]): Active

IC50 (BV-2 [2]): 3.4 µM | IC50 [4]: 2.1 µM
Structure (SMILES): O=C(/C=C/c1ccc(O)cc1)N[C@@H](Cc1ccc(O)cc1)C(=O)O
inhibition at 10 µM (BV-2 [1]): > 50% | CC50 at 24 h [3]: > 100 µM

IC50 (BV-2 [2]): 10.4 µM | IC50 [4]: 8.45 µM
Structure (SMILES): O=C(/C=C/c1ccc(O)cc1)N[C@@H](Cc1ccccc1)C(=O)O
inhibition at 10 µM (BV-2 [1]): > 50% | CC50 at 24 h [3]: > 100 µM

IC50 (BV-2 [2]): 15.3 µM | IC50 [4]: 29.2 µM
Structure (SMILES): O=C(/C=C/c1cccc(O)c1)N[C@@H](Cc1ccccc1)C(=O)O
inhibition at 10 µM (BV-2 [1]): > 50% | CC50 at 24 h [3]: > 100 µM

Structure (SMILES): O=C(O)CC[C@H](NC(=O)/C=C/c1cccc(O)c1)C(=O)O
inhibition (BV-2 [1]): Active

Structure (SMILES): O=C(O)CC[C@H](NC(=O)/C=C/c1ccccc1)C(=O)O
inhibition (BV-2 [1]): Active

Structure (SMILES): COC(=O)[C@H](Cc1ccc(O)cc1)NC(=O)/C=C/c1ccccc1
inhibition (BV-2 [1]): Active

Structure (SMILES): COC(=O)C[C@H](NC(=O)/C=C/c1ccc(O)cc1)C(=O)OC
inhibition (BV-2 [1]): Active

Structure (SMILES): COC(=O)CC[C@H](NC(=O)/C=C/c1ccc(O)c(OC)c1)C(=O)OC
inhibition (BV-2 [1]): Active

Structure (SMILES): COC(=O)[C@H](Cc1ccccc1)NC(=O)/C=C/c1ccccc1
inhibition (BV-2 [1]): Active

Structure (SMILES): O=C(O)C[C@H](NC(=O)/C=C/c1ccc(O)cc1)C(=O)O
inhibition (BV-2 [1]): Active

Structure (SMILES): COC(=O)[C@H](Cc1ccc(O)cc1)NC(=O)/C=C/c1ccc(O)c(OC)c1
inhibition (BV-2 [1]): Active

Structure (SMILES): O=C(O)C[C@H](NC(=O)/C=C/c1cccc(O)c1)C(=O)O
inhibition (BV-2 [1]): Active

Structure (SMILES): COC(=O)[C@H](Cc1ccccc1)NC(=O)/C=C/c1ccc(O)cc1
inhibition (BV-2 [1]): Active

Structure (SMILES): COC(=O)[C@H](Cc1ccccc1)NC(=O)/C=C/c1ccc(O)c(OC)c1
inhibition (BV-2 [1]): Active

Structure (SMILES): O=C(/C=C/c1ccccc1)N[C@@H](Cc1ccc(O)cc1)C(=O)O
inhibition (BV-2 [1]): Active

IC50 (BV-2 [2]): 2.67 µM | IC50 [4]: 1.01 µM | inhibition [15]: Active
Structure (SMILES): COc1cc(/C=C/C(=O)N[C@@H](Cc2ccc(O)cc2)C(=O)O)ccc1O
inhibition at 10 µM (BV-2 [1]): > 50% | CC50 at 24 h [3]: > 100 µM | Activity (BV-2 [5]): Dose-dependent effect | Activity (BV-2 [6]): Dose-dependent effect | Activity (BV-2 [7]): Dose-dependent effect | Activity (BV-2 [8]): Dose-dependent effect | Activity (Mus musculus [9]): Active | Activity (Mus musculus [10]): Active | Activity (Mus musculus [11]): Active | Activity (Mus musculus [12]): Active | Activity (Mus musculus [13]): Active | Activity (Mus musculus [14]): Active

IC50 (BV-2 [2]): 4.41 µM | IC50 [4]: 2.98 µM
Structure (SMILES): COc1cc(/C=C/C(=O)N[C@@H](Cc2ccccc2)C(=O)O)ccc1O
inhibition at 10 µM (BV-2 [1]): > 50% | CC50 at 24 h [3]: > 100 µM

Structure (SMILES): O=C(/C=C/c1cccc(O)c1)N[C@@H](Cc1ccc(O)cc1)C(=O)O
inhibition (BV-2 [1]): Active

Structure (SMILES): COC(=O)C[C@H](NC(=O)/C=C/c1cccc(O)c1)C(=O)OC
inhibition (BV-2 [1]): Active

Structure (SMILES): COC(=O)CC[C@H](NC(=O)/C=C/c1cccc(O)c1)C(=O)OC
inhibition (BV-2 [1]): Active

From ChEMBL document CHEMBL4229389, “Synthesis and biological evaluation of clovamide analogues as potent anti-neuroinflammatory agents in vitro and in vivo” (Eur J Med Chem, 2018)
